This passage reports Activity and MIC results from ChEMBL document CHEMBL1150956, “Antitubercular natural products: berberine from the roots of commercial Hydrastis canadensis powder. Isolation of inactive 8-oxotetrahydrothalifendine, canadine, beta-hydrastine, and two new quinic acid esters, hycandinic acid esters-1 and -2” (1998).

Assay [1] concerns Mycolicibacterium smegmatis. Briefly: Antimicrobial activity against Mycobacterium smegmatis ATCC 607 at 1000 ug/ml. It is filed as functional, organism-based.
Assay [2] concerns Staphylococcus aureus. Briefly: Antimicrobial activity against Staphylococcus aureus ATCC 13709 at 1000 ug/ml. The format is functional, organism-based.
Assay [3] concerns Candida albicans. Briefly: Antimicrobial activity against Candida albicans ATCC 10231 at 1000 ug/ml. The format is functional, organism-based.
The subject of assay [4] is Klebsiella pneumoniae. Briefly: Antimicrobial activity against Klebsiella pneumoniae ATCC 10031 at 1000 ug/ml. It is filed as functional, organism-based.
Assay [5] concerns Mycobacterium intracellulare. Briefly: Antimicrobial activity against recombinant Mycobacterium intracellular expressing pMV361 lux after 3 days by luciferase assay. The format is functional. The conditions noted are these: 72 h. A digest of the protocol:
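Recombinant M. intracellulare pMV361 lux at about 5e5 cfu/mL final, in Middlebrook 7H9 broth with compound at 0.1–50 µg/mL; no-drug 1% DMSO growth controls. Incubated at 36 °C in ambient air. 100 µL culture plus 100 µL of 1 mM luciferin, read as RLU at day 0 (within 30 min) and after 3 days.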

The test system of assay [6] is Escherichia coli. Briefly: Antimicrobial activity against Escherichia coli ATCC 9637 at 1000 ug/ml. The format is functional, organism-based.
In assay [7] the test system is Salmonella enterica subsp. enterica serovar Gallinarum. Briefly: Antimicrobial activity against Salmonella gallinarum ATCC 9184 at 1000 ug/ml. The format is functional, organism-based.
Assay [8] has as its system Pseudomonas aeruginosa. Kind of assay: Antimicrobial activity against Pseudomonas aeruginosa ATCC 27853 at 1000 ug/ml. It is filed as functional, organism-based.
Assay [9] concerns Candida albicans. Briefly: Antimicrobial activity against Candida albicans ATCC 10231. It is filed as functional.
The test system of assay [10] is Staphylococcus aureus. Kind of assay: Antimicrobial activity against Staphylococcus aureus ATCC 13709. It is filed as functional.
Assay [11] deals with Escherichia coli. Kind of assay: Antimicrobial activity against Escherichia coli ATCC 9637. The format is functional.
In assay [12] the test system is Pseudomonas aeruginosa. Briefly: Antimicrobial activity against Pseudomonas aeruginosa ATCC 27853. It is filed as functional.
Assay [13] has as its system Mycolicibacterium smegmatis. Briefly: Antimicrobial activity against Mycobacterium smegmatis ATCC 607. The format is functional.
Assay [14] relates to Salmonella enterica subsp. enterica serovar Gallinarum. Kind of assay: Antimicrobial activity against Salmonella gallinarum ATCC 9184. It is filed as functional.
In assay [15] the test system is Klebsiella pneumoniae. Kind of assay: Antimicrobial activity against Klebsiella pneumoniae ATCC 10031. The format is functional.

Molecules are shown by their SMILES. Activity calls are given as the source filed them. The rule behind the calls is not given here.

On to `CCCCOC(=O)[C@@]1(O)CC(OC(C)=O)[C@H](OC(=O)/C=C/c2ccc(OC(C)=O)c(OC)c2)[C@H](OC(C)=O)C1` (some centres not stated), for which the result (in assay [1]; with Staphylococcus aureus [2]; in the assay with Candida albicans [3]) was inactive.
In the case of `COc1c(O)ccc2c1C(=O)N1CCc3cc4c(cc3C1C2)OCO4` (configuration not stated), the outcome (in [1]; in the assay on Klebsiella pneumoniae [4]; in the assay on Staphylococcus aureus [2]; with Candida albicans [3]) was inactive. For the same compound, the MIC in [5] was more than 50 µg/mL.
Take `CCCCOC(=O)[C@@]1(O)CC(OC(=O)/C=C/c2ccc(OC(C)=O)c(OC)c2)[C@H](OC(C)=O)[C@H](OC(C)=O)C1` (some centres not stated): the result (in assay [1]; with Staphylococcus aureus [2]; with Candida albicans [3]) was inactive.
With `COc1c(OC(C)=O)ccc2c1C(=O)N1CCc3cc4c(cc3C1C2)OCO4` (configuration not stated), the result (in [1]; in the assay on Klebsiella pneumoniae [4]; in the assay with Staphylococcus aureus [2]; in the assay with Candida albicans [3]) was inactive. The minimum inhibitory concentration (MIC) in assay [5] is more than 50 µg/mL.
As for `COc1ccc2c(c1OC)C(=O)O[C@@H]2C1c2cc3c(cc2CCN1C)OCO3` (some centres not stated), the result (with Escherichia coli [6]; in [1]; in assay [7]; in the assay with Klebsiella pneumoniae [4]; in the assay on Pseudomonas aeruginosa [8]; in the assay on Staphylococcus aureus [2]) was inactive. In the assay with Candida albicans [3], the outcome was inactive.
As to `CCCCOC(=O)[C@@]1(O)CC(O)[C@H](OC(=O)/C=C/c2ccc(O)c(OC)c2)[C@H](O)C1` (some centres not stated), the outcome (in assay [1]; with Staphylococcus aureus [2]; in the assay on Candida albicans [3]) was inactive.
For `CCCCOC(=O)[C@@]1(OC(C)=O)CC(OC(=O)/C=C/c2ccc(OC(C)=O)c(OC)c2)[C@H](OC(C)=O)[C@H](OC(C)=O)C1` (some centres not stated), the result (in [1]; with Staphylococcus aureus [2]; in the assay on Candida albicans [3]) was inactive.
Take `CN[C@@H]1[C@H](O[C@H]2[C@H](O[C@H]3[C@H](O)[C@@H](O)[C@H](N=C(N)N)[C@@H](O)[C@@H]3N=C(N)N)O[C@@H](C)[C@]2(O)C=O)O[C@@H](CO)[C@H](O)[C@H]1O.CN[C@@H]1[C@H](O[C@H]2[C@H](O[C@H]3[C@H](O)[C@@H](O)[C@H](N=C(N)N)[C@@H](O)[C@@H]3N=C(N)N)O[C@@H](C)[C@]2(O)C=O)O[C@@H](CO)[C@H](O)[C@H]1O.O=S(=O)(O)O.O=S(=O)(O)O.O=S(=O)(O)O` [STREPTOMYCIN SULFATE]: the MIC in the assay with Candida albicans [9] was more than 100 µg/mL; in the assay with Staphylococcus aureus [10], 6.25 µg/mL; against Escherichia coli [11] it was 6.25 µg/mL; in the assay on Pseudomonas aeruginosa [12], 25 µg/mL; in [13] it was 1.56 µg/mL; in [14] it was 50 µg/mL. For the same compound, in the assay with Klebsiella pneumoniae [15], the MIC is 1.56 µg/mL.
Consider `COc1ccc2c(c1OC)C(=O)N1CCc3cc4c(cc3C1C2)OCO4` (configuration not stated), for which the outcome (in assay [1]; in the assay on Klebsiella pneumoniae [4]; with Staphylococcus aureus [2]; in the assay on Candida albicans [3]) was inactive. Moreover, the minimum inhibitory concentration (MIC) in [5] was more than 50 µg/mL.
With `COc1ccc2c(c1OC)CN1CCc3cc4c(cc3[C@@H]1C2)OCO4` [CANADINE], the result (in [1]; with Klebsiella pneumoniae [4]; in the assay on Staphylococcus aureus [2]; with Candida albicans [3]) was inactive. Also, the MIC in assay [5] is more than 50 µg/mL.
On to `COc1ccc2cc3[n+](cc2c1OC)CCc1cc2c(cc1-3)OCO2.[Cl-]` [BERBERINE CHLORIDE], for which the MIC in the assay with Candida albicans [9] amounted to 100 µg/mL; in the assay on Staphylococcus aureus [10], 50 µg/mL; in assay [13] it was 25 µg/mL; in the assay with Klebsiella pneumoniae [15], 100 µg/mL; in assay [5] it was 200 µg/mL.
For the compound `CCCCOC(=O)[C@@]1(O)CC(OC(=O)/C=C/c2ccc(O)c(OC)c2)[C@H](O)[C@H](O)C1` (some centres not stated), the result (in [1]; in the assay on Staphylococcus aureus [2]; in the assay on Candida albicans [3]) was inactive.
As for `CCCCOC(=O)[C@@]1(OC(C)=O)CC(OC(C)=O)[C@H](OC(=O)/C=C/c2ccc(OC(C)=O)c(OC)c2)[C@H](OC(C)=O)C1` (some centres not stated), the outcome (in [1]; in the assay with Staphylococcus aureus [2]; in the assay on Candida albicans [3]) was inactive.
